According to ChEMBL document CHEMBL1148687, “Identification of a novel 4-aminomethylpiperidine class of M3 muscarinic receptor antagonists and structural insight into their M3 selectivity” (J Med Chem, 2006):
pKi: −log10 of the molar value.

What was measured:
[1] = biological target: T1, Muscarinic acetylcholine receptor M4 (Homo sapiens, UniProt P08173); test: Inhibition of [3H]NMS binding to human cloned M4 receptor expressed in CHO cells; format: cell-based
T1 sequence (P08173 whole entry): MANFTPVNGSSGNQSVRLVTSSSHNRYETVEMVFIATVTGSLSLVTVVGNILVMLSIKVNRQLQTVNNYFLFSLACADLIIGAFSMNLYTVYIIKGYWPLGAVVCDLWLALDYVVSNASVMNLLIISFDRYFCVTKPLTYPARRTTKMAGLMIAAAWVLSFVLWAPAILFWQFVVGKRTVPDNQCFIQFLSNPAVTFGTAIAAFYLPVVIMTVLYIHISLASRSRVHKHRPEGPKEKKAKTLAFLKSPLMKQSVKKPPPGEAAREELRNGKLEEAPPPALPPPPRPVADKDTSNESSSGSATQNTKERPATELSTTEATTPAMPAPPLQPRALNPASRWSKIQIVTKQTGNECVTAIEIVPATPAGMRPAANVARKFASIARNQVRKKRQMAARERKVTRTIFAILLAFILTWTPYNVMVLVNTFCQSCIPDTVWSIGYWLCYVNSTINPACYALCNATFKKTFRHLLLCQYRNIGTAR
Summary of the method: (§1)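 Competition against specific [3H]-NMS binding on membranes of CHO cells expressing cloned human receptor subtypes. Assay buffer 50 mM Tris-HCl, 10 mM MgCl2, 1 mM EDTA, pH 7.4, highest final concentration 10 µM.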

[2] = biological target: T2, Muscarinic acetylcholine receptor M3 (Homo sapiens, UniProt P20309); test: Inhibition of [3H]NMS binding to human cloned M3 receptor expressed in CHO cells at 1 uM; format: cell-based
Target sequence in this assay (P20309 whole entry, looked up): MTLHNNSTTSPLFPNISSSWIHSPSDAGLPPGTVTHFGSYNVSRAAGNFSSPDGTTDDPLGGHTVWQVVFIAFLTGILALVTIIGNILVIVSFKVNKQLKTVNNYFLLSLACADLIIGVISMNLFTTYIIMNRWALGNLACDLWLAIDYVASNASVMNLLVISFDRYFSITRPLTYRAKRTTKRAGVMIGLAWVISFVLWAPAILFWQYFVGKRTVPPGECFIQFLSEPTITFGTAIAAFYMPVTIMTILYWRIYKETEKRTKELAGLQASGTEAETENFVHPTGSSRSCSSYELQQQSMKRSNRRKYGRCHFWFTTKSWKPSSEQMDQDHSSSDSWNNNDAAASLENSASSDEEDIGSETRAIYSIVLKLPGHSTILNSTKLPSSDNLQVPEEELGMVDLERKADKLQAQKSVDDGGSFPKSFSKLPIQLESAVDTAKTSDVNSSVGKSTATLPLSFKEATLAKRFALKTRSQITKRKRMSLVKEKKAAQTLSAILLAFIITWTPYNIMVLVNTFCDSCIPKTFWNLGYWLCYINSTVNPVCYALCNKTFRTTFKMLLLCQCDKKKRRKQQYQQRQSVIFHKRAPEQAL

[3] = biological target: T2, Muscarinic acetylcholine receptor M3; test: Inhibition of [3H]NMS binding to human cloned M3 receptor expressed in CHO cells; format: cell-based; summary of the method: as §1
Target sequence in this assay (P20309 whole entry): as the sequence (P20309 whole entry, looked up) above

[4] = biological target: T3, Muscarinic acetylcholine receptor M1 (Homo sapiens, UniProt P11229); test: Inhibition of [3H]NMS binding to human cloned M1 receptor expressed in CHO cells; format: cell-based; summary of the method: as §1
T3 sequence (P11229 whole entry): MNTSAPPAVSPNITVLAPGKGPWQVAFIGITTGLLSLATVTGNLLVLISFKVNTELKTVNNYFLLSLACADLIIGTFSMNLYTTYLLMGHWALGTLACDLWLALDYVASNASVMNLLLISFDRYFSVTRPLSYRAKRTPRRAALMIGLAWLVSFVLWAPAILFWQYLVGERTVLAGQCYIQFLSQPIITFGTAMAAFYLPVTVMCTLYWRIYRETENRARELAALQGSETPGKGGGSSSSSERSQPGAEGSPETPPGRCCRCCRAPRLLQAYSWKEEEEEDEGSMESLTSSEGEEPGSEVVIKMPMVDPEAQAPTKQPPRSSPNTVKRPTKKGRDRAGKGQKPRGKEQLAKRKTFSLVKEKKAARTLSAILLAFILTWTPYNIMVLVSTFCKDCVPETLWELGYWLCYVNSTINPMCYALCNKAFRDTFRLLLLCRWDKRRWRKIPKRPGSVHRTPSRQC

[5] = biological target: T4, Muscarinic acetylcholine receptor M5 (Homo sapiens, UniProt P08912); test: Inhibition of [3H]NMS binding to human cloned M5 receptor expressed in CHO cells; format: cell-based; summary of the method: as §1
T4 sequence (P08912 whole entry): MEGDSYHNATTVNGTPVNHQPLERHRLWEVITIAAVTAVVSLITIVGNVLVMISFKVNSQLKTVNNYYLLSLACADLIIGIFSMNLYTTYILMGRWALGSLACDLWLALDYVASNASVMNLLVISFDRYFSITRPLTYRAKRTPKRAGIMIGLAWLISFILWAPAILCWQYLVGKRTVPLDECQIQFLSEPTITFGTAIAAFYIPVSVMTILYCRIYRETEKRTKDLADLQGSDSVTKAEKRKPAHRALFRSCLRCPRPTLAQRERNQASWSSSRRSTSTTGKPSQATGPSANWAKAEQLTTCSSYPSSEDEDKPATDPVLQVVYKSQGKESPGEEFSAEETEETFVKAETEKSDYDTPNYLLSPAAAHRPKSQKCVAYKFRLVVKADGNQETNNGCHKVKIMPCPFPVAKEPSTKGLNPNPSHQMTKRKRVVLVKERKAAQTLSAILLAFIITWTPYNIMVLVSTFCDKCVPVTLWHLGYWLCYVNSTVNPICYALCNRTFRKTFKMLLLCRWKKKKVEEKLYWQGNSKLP

[6] = biological target: T5, Muscarinic acetylcholine receptor M2 (Rattus norvegicus, UniProt P10980); test: Antagonist activity at M2 receptor assessed as inhibition of carbachol-induced bradycardia in rat atria; format: functional; settings: read-out: pA2 (converted)
T5 sequence (P10980 whole entry): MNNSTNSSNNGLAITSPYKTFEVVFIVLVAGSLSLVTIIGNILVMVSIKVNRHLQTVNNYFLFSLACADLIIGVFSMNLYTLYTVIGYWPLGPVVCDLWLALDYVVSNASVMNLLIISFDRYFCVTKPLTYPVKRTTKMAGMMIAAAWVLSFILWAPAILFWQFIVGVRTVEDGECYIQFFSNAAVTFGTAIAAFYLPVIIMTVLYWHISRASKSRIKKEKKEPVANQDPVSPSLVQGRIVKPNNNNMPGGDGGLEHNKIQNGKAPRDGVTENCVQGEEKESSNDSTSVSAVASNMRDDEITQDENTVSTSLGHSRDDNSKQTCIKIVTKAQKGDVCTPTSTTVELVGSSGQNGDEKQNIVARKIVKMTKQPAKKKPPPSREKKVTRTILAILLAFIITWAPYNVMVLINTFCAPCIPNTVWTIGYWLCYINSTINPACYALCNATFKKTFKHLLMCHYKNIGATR
Summary of the method: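 Isolated rat right atria, bradycardia evoked by carbachol, antagonist given at several doses. Four experiments per dose, reported as mean ± SEM. Potency obtained by Schild regression analysis.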

[7] = biological target: Muscarinic acetylcholine receptor M3 (Rattus norvegicus) (UniProt P08483); test: (§2) Antagonist activity at M3 receptor assessed as inhibition of carbachol-induced contraction of rat trachea; format: functional
Summary of the method: (§3)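 Contraction of isolated rat trachea evoked by carbachol, antagonist given at several doses. Four experiments per dose, reported as mean ± SEM. Schild regression analysis applied to the data.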

[8] = biological target: Muscarinic acetylcholine receptor M3 (Rattus norvegicus, UniProt P08483); test: as §2; format: functional; settings: read-out: pA2 (converted); summary of the method: as §3
Chain of Muscarinic acetylcholine receptor M3 (Rattus norvegicus, UniProt P08483) (P08483 whole entry): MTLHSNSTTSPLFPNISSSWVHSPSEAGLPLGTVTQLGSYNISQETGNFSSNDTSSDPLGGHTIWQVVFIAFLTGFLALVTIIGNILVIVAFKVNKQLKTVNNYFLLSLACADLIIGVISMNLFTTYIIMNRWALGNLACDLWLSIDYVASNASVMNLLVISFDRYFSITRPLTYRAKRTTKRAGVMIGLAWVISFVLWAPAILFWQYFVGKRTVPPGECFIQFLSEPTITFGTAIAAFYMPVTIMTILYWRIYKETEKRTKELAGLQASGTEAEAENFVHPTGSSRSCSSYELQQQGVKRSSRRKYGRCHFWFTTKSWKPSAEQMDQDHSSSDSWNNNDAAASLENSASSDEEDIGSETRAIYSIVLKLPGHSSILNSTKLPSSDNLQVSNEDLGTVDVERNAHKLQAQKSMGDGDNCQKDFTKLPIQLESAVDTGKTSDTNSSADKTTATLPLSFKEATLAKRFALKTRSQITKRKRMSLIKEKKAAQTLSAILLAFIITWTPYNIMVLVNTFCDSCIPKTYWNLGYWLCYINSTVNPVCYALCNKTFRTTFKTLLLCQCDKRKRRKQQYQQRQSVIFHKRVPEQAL

Chain of Muscarinic acetylcholine receptor M3 (Rattus norvegicus) (P08483 whole entry, looked up): as the sequence (P08483 whole entry) above

O=C(NC[C@H]1CCCNC1)[C@H]1CCCN1C(=O)[C@@H]1CCCN1C(=O)CC(c1ccccc1)(c1ccccc1)c1ccccc1
pKi [1]: < 5.77
inhibition [2]: 74%
pKi [3]: 7.00
pKi [4]: < 5.60
pKi [5]: < 5.30

O=C(NCC1CCNCC1)[C@H]1CCCN1C(=O)[C@@H]1C[C@@H](O)CN1C(=O)CC(c1ccc(F)cc1)(c1ccc(F)cc1)c1ccc(F)cc1
Kb [6]: 204 nM
pKi [1]: 7.38
Activity [7]: Dose-dependent effect
Kb [8]: 0.224 nM
pKi [3]: 9.52
pKi [4]: 6.77
pKi [5]: 5.46

O=C(NCCC1CCNCC1)[C@H]1CCCN1C(=O)[C@@H]1C[C@@H](O)CN1C(=O)CC(c1ccccc1)(c1ccccc1)c1ccccc1
pKi [1]: 6.82
pKi [3]: 8.55
pKi [4]: 5.70
pKi [5]: < 5.29

CC(C)NC(=O)[C@H]1CCCN1C(=O)[C@@H]1C[C@@H](O)CN1C(=O)CC(c1ccc(F)cc1)(c1ccc(F)cc1)c1ccc(F)cc1
pKi [1]: 6.74
pKi [3]: 8.62
pKi [4]: 6.10
pKi [5]: < 5.27

O=C(NCCC1CCNCC1)[C@H]1CCCN1C(=O)[C@@H]1C[C@@H](O)CN1C(=O)CC(c1ccc(Cl)cc1)(c1ccc(Cl)cc1)c1ccc(Cl)cc1
pKi [1]: 7.62
pKi [3]: 8.92
pKi [4]: 6.59
pKi [5]: 6.02

O=C(NCC1CCN(CC2CC2)CC1)[C@H]1CCCN1C(=O)[C@@H]1C[C@@H](O)CN1C(=O)CC(c1ccc(F)cc1)(c1ccc(F)cc1)c1ccc(F)cc1
pKi [1]: 7.70
pKi [3]: 9.77
pKi [4]: 7.19
pKi [5]: 5.80

O=C(NC[C@@H]1CCCNC1)[C@H]1CCCN1C(=O)[C@@H]1C[C@@H](O)CN1C(=O)CC(c1ccccc1)(c1ccccc1)c1ccccc1
pKi [1]: 6.54
pKi [3]: 8.43
pKi [4]: < 5.59
pKi [5]: < 5.29
